In paper PMC5615155 (Toxicology Reports, 2017):
Entries after “also recorded” stand apart in the source; their conditions may differ.

Columns and labels:
[1] = in vitro microsomal metabolism; format: in vitro ADME, human; details: 10 μM, 0.5 mg/mL, +NADPH, 120 min
CYP1A2 = biological target: T1, CYP1A2 (Homo sapiens, UniProt P05177); assay: CYP inhibition, spectrofluorimetric; format: biochemical; details: recombinant human CYP1A2 expressed in insect Sf9 cells
T1 sequence (P05177 1-516): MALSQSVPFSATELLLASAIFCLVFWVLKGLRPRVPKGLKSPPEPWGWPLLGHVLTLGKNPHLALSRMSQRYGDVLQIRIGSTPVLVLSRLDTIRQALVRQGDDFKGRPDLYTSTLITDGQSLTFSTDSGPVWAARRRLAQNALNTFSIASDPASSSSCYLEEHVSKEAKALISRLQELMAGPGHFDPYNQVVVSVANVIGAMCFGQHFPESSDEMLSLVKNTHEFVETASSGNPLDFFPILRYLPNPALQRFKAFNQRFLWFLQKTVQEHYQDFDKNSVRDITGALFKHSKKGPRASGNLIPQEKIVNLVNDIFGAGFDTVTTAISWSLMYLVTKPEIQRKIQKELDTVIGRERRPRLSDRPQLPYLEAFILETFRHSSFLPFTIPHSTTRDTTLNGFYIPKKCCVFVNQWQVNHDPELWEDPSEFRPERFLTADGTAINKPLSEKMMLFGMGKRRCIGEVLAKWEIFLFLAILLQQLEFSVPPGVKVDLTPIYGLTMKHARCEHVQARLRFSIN
Summary of the method: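 Inhibition was assayed with recombinant human CYP isoforms expressed in insect Sf9 cells. Turnover of spectrofluorimetric substrates was read by fluorescence. Test compound was tested at a single concentration of 10 μM.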

[2] = system: 68 receptor binding assays for GPCRs, ion channels, nuclear receptors, transporters; assay: receptor lead profiling panel; details: 10 μM
[3] = in vitro microsomal metabolism; format: in vitro ADME, Sprague-Dawley rat; details: 10 μM, 0.5 mg/mL, +NADPH, 120 min
[4] = system: human peripheral blood lymphocytes (HPBL); assay: in vitro micronucleus test; format: cell-based
Summary of the method: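 HPBL micronucleus test per OECD 487, GLP. Exposures: 4 h −S9, 4 h +S9 (Aroclor 1254-induced male rat liver), 24 h −S9. DMSO solvent; positive controls vinblastine (−S9) and cyclophosphamide (+S9). 4 h cultures were washed, then 20 h in cytochalasin B 6.0 μg/mL. Dose range from preliminary toxicity test (0.2–2000 μg/mL). Duplicate cultures: CBPI from ≥1000 cells; ≥2000 binucleated cells scored.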

## Cc1cc(C(=O)NC(C)(C)COc2cccc3c2C(N)=NS(=O)(=O)N3)cc(C)n1 [S2218, N-(1-((4-amino-2,2-dioxido-1H-benzo[c][1,2,6]thiadiazin-5-yl)oxy)-2-methylpropan-2-yl)-2,6-dimethylisonicotinamide]
[1]
  % MS (EIC) peak area of parent relative to time 0: 98.4 ± 0.4%
CYP1A2
  inhibition at 10 μM: ≤ 7%
[2]
  inhibition or stimulation in lead profiling receptor screen: < 50%
[3]
  % MS (EIC) peak area of parent relative to time 0: 96.5 ± 0.4%
[4]; 250–1000 μg/mL, 24 h exposure, −S9
  Micronucleus formation (in vitro), result: negative for the induction of micronuclei
[4]; 500–2000 μg/mL, 4 h exposure, ±S9
  Micronucleus formation (in vitro), result: neither clastogenic nor aneugenic; also recorded: negative for the induction of micronuclei
[4]; micronucleus assay, any dose, three treatment conditions
  cytotoxicity (55 ± 5% CBPI relative to vehicle control): not observed
[4]; non-activated 24 h exposure
  concentration with visible precipitate: ≥ 1000 µg/mL
[4]; non-activated and S9-activated 4 h exposure
  concentration with visible precipitate: 2000 µg/mL
